Molecules are shown by their SMILES. In brackets after ≈: the same amount, converted by molar mass. Activity calls are given as the source filed them. The calls are words filed in the database; no cut-off is given here.

Data set [1] relates to Mycobacterium tuberculosis. Nature of the data set: Antitubercular activity against drug-sensitive Mycobacterium tuberculosis H37Rv ATCC 27294 measured after 7 days by microplate alamar blue assay. It counts as functional. Particulars: for MIC90: H37Rv ATCC 27294, 168 h. A digest of the protocol:
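Microplate Alamar Blue Assay against strain H37Rv ATCC27294. MIC is the lowest concentration giving more than 90% reduction in fluorescence relative to the mean of replicate bacterium-only controls.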

A further data set concerns Mus musculus. Nature of the data set: Acute toxicity in mouse assessed as survival at 500 mg/kg, po administered as single dose measured for 7 days. The following applies: in vivo, 168 h. It counts as organism-based.
The nature of data set [2]: Cmax in mouse at 50 mg/kg, po administered as single dose. It counts as ADME, organism-based. More on the design: dose 50 mg/kg, route oral. The following applies: in vivo. A digest of the protocol: (§1)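 Mice (n = 3) received one oral 50 mg/kg dose; plasma levels were followed to derive T1/2 (h), Tmax (h), Cmax (ng/mL) and AUC0-∞ (h·ng/mL).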
A short description of data set [3]: AUC (0 to infinity) in mouse at 50 mg/kg, po administered as single dose. More on the design: dose 50 mg/kg, route oral, time infinity. It counts as ADME, organism-based. The following applies: in vivo. In short, it runs like this:
as §1

A short description of data set [4]: Half life in mouse at 50 mg/kg, po administered as single dose. It counts as ADME, organism-based. Particulars: in vivo. A digest of the protocol:
as §1

Data set [5] in a line: Tmax in mouse at 50 mg/kg, po administered as single dose. It counts as ADME, organism-based. The following applies: in vivo. In short, it runs like this: as §1

By MIC90 is commonly meant an inhibitory concentration at the 90% level, which refers to growth in some studies and to a panel of isolates in others. `O=C(NCc1ccc(N2CCOCC2)cc1)c1cc([N+](=O)[O-])cc(C(F)(F)F)c1` had an MIC90 in data set [1] of more than 8 µg/mL. What is called Cmax is the maximum level reached in the sampled fluid or tissue. The AUC(0-inf) is total exposure, with the tail of the curve extrapolated. Read a high AUC(0-inf) as more exposure. A word on the half-life: it is how long it takes for the measured level to halve. A low value points to rapid decline. What is called Tmax is the time at which the peak concentration occurs. For the compound `O=C(NCc1ccc(N2CCC(c3ccc(OC(F)(F)F)cc3)CC2)cc1)c1cc([N+](=O)[O-])cc([N+](=O)[O-])c1`, the Activity result with Mus musculus was “Non-Toxic”. The same compound returned a maximum concentration (Cmax) in data set [2] of 366 ng/mL. This compound also yielded an AUC(0-inf) in data set [3] of 3260 ng·h/mL. Further, the half-life in data set [4] is 5.52 h. Moreover, the Tmax in data set [5] was determined as 0.83 h. The MIC90 in data set [1] is 0.0625 µg/mL (≈ 0.115 µM). Compound `O=C(NCc1ccc(N2CCN(c3ccccn3)CC2)cc1)c1cc([N+](=O)[O-])cc(C(F)(F)F)c1` returned an MIC90 in data set [1] of 1 µg/mL (≈ 2.06 µM). In data set [1], `COc1ccc(OCCNC(=O)c2cc([N+](=O)[O-])cc(C(F)(F)F)c2)cc1` had an MIC90 of 1 µg/mL (≈ 2.6 µM). The same measure, in the same setting: with `NNC(=O)c1ccncc1` [ISONIAZID] the figure was 0.0781 µg/mL (≈ 0.569 µM). As to `CC(C)N1CCN(c2ccc(CNC(=O)c3cc([N+](=O)[O-])cc([N+](=O)[O-])c3)cc2)CC1`, the MIC90 in data set [1] was found to be 4 µg/mL (≈ 9.36 µM). This MIC90 is about 51-fold higher than that of the compound before. The same measure, in the same setting: with `O=C(NCc1ccc(N2CCOCC2)cc1)c1cc([N+](=O)[O-])cc([N+](=O)[O-])c1` the figure was more than 8 µg/mL; with `CN1CCN(c2ccc(CNC(=O)c3cc([N+](=O)[O-])cc([N+](=O)[O-])c3)cc2)CC1`, 4 µg/mL (≈ 10 µM). Still for that read-out and setting: to `O=C(NCCN1CCN(CC2CCCCC2)CC1)c1cc([N+](=O)[O-])cc(C(F)(F)F)c1` belongs 0.0781 to 4 µg/mL (≈ 0.177 to 9.04 µM); to `CO[C@H]1/C=C/O[C@@]2(C)Oc3c(C)c(O)c4c(O)c(c(/C=N/N5CCN(C)CC5)c(O)c4c3C2=O)NC(=O)/C(C)=C\C=C\[C@H](C)[C@H](O)[C@@H](C)[C@@H](O)[C@@H](C)[C@H](OC(C)=O)[C@@H]1C` [RIFAMPIN], 0.0781 µg/mL (≈ 0.0949 µM); to `CC(C)N1CCN(c2ccc(CNC(=O)c3cc([N+](=O)[O-])cc(C(F)(F)F)c3)cc2)CC1`, 8 µg/mL (≈ 17.8 µM). With `O=C(NCc1ccc(N2CCSCC2)cc1)c1cc([N+](=O)[O-])cc([N+](=O)[O-])c1`, in the data set with Mus musculus, the Activity entry is on record as “Non-Toxic”. In data set [2], the peak concentration (Cmax) is 19 ng/mL. Further, in data set [3], the area under the curve AUC(0-inf) was 41.1 ng·h/mL. Also, the half-life in data set [4] is 3.3 h. The Tmax in data set [5] amounted to 2.75 h. The MIC90 in data set [1] was determined as 0.0625 µg/mL (≈ 0.155 µM). Turning to `O=C(NCc1ccc(N2CC3CCCCC3C2)cc1)c1cc([N+](=O)[O-])cc(C(F)(F)F)c1` (stereo not drawn), the MIC90 in data set [1] was 0.5 µg/mL (≈ 1.12 µM). For `O=C(NCCNc1ccc([N+](=O)[O-])cc1)c1cc([N+](=O)[O-])cc(C(F)(F)F)c1`, in data set [1], the result was Active.

With `O=C(NCCNc1ccc(Br)cc1)c1cc([N+](=O)[O-])cc(C(F)(F)F)c1`, in data set [1], the result was Active. The same measure, in the same setting: to `O=C(NCCN1CCN(c2ccccc2)CC1)c1cc([N+](=O)[O-])cc(C(F)(F)F)c1` belongs “Active”. Turning to `O=C(NCc1ccc(N2CCCCC2)cc1)c1cc([N+](=O)[O-])cc([N+](=O)[O-])c1`, the MIC90 in data set [1] amounted to 2 µg/mL (≈ 5.2 µM). Still for that read-out and setting: to `CN1CCN(c2ccc(CNC(=O)c3cc([N+](=O)[O-])cc(C(F)(F)F)c3)cc2)CC1` belongs more than 8 µg/mL; to `O=C(NCc1ccc(N2CCCCC2)cc1)c1cc([N+](=O)[O-])cc(C(F)(F)F)c1`, 0.25 µg/mL (≈ 0.614 µM). In data set [1], `O=C(NCc1ccc(N2CCN(c3ccc(F)cc3)CC2)cc1)c1cc([N+](=O)[O-])cc(C(F)(F)F)c1` returned an MIC90 of 0.5 µg/mL (≈ 0.995 µM). In data set [1], `O=C(NCc1ccc(N2CCSCC2)cc1)c1cc([N+](=O)[O-])cc(C(F)(F)F)c1` returned an MIC90 of 0.125 µg/mL (≈ 0.294 µM).

In data set [1], `O=C(NCc1ccc(N2CCC(C(F)(F)F)CC2)cc1)c1cc([N+](=O)[O-])cc(C(F)(F)F)c1` had an MIC90 of 0.0625 µg/mL (≈ 0.131 µM). Against the preceding compound, the MIC90 is about 2-fold lower. As to `O=C(NCc1ccc(N2CCN(c3ccncc3)CC2)cc1)c1cc([N+](=O)[O-])cc(C(F)(F)F)c1`, the MIC90 in data set [1] is 8 µg/mL (≈ 16.5 µM). Consider `O=C(NCc1ccc(N2CCN(c3ccncc3)CC2)cc1)c1cc([N+](=O)[O-])cc([N+](=O)[O-])c1`, for which the MIC90 in data set [1] came to 2 µg/mL (≈ 4.32 µM).

On to `O=C(NCc1ccc(N2CCC(C(F)(F)F)CC2)cc1)c1cc([N+](=O)[O-])cc([N+](=O)[O-])c1`, for which the Activity entry in the data set on Mus musculus was “Non-Toxic”. Also, the Cmax in data set [2] turned out to be 1720 ng/mL. In data set [3], this compound showed an AUC(0-inf) of 5600 ng·h/mL. The same compound had a half-life in data set [4] of 3.63 h. In addition, in data set [5], the time of peak concentration (Tmax) was found to be 0.92 h. In addition, in data set [1], the MIC90 is 0.0625 µg/mL (≈ 0.138 µM).

Regarding `O=c1nc(N2CCN(CC3CCCCC3)CC2)sc2c([N+](=O)[O-])cc(C(F)(F)F)cc12` [MACOZINONE], the MIC90 in data set [1] turned out to be 0.0625 µg/mL (≈ 0.137 µM).

The compound `O=C(NCc1ccc(N2CCN(c3ccccn3)CC2)cc1)c1cc([N+](=O)[O-])cc([N+](=O)[O-])c1` had an MIC90 in data set [1] of 1 µg/mL (≈ 2.16 µM). Still for that read-out and setting: with `O=C(NCc1ccc(N2CCC(Oc3ccc(OC(F)(F)F)cc3)CC2)cc1)c1cc([N+](=O)[O-])cc(C(F)(F)F)c1` the figure was 2 µg/mL (≈ 3.43 µM).

On to `O=C(NCc1ccc(N2CCN(c3ccc(F)cc3)CC2)cc1)c1cc([N+](=O)[O-])cc([N+](=O)[O-])c1`, for which the Activity entry in the data set with Mus musculus was “Non-Toxic”. Moreover, in data set [2], the peak concentration (Cmax) is 15 ng/mL. The same compound came in with an AUC(0-inf) in data set [3] of 219 ng·h/mL. This compound also showed a half-life in data set [4] of 13.6 h. In data set [5], the time of peak concentration (Tmax) is 1.08 h. The compound further registered an MIC90 in data set [1] of 0.0625 µg/mL (≈ 0.13 µM). The compound `O=C(NCc1ccc(N2CCC(Oc3ccc(OC(F)(F)F)cc3)CC2)cc1)c1cc([N+](=O)[O-])cc([N+](=O)[O-])c1` gave an MIC90 in data set [1] of 0.5 µg/mL (≈ 0.892 µM). The same measure, in the same setting: to `O=C(NCc1ccc(N2CCC(c3ccc(OC(F)(F)F)cc3)CC2)cc1)c1cc([N+](=O)[O-])cc(C(F)(F)F)c1` belongs 0.5 µg/mL (≈ 0.881 µM).

For `O=C(NCc1ccc(N2CC3CCCCC3C2)cc1)c1cc([N+](=O)[O-])cc([N+](=O)[O-])c1` (stereo not drawn), the Activity entry with Mus musculus is listed as “Non-Toxic”. This compound also came in with an MIC90 in data set [1] of 0.0625 µg/mL (≈ 0.147 µM).

The record behind these values is ChEMBL document CHEMBL4196125, “Identification of N-Benzyl 3,5-Dinitrobenzamides Derived from PBTZ169 as Antitubercular Agents” (ACS Med Chem Lett, 2018).
